Experimental data taken from ChEMBL document CHEMBL3259732, “Vascular effects of diphenylmethoxypiperidine-derived dopamine uptake inhibitors” (2014).
The source made the active and inactive calls. The rule behind the calls is not given here.

What was measured:
Type in all cases: functional
Rattus norvegicus = species: Rattus norvegicus; assay: (§1) Vascular activity in receptor-independent rat mesenteric resistance artery assessed as inhibition of KCl-induced contraction at 3 x 10^-6 M after 5 mins
In short: (§2)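 Receptor-independent response in rat mesenteric resistance arteries normalized to optimal diameter at 100 mmHg transmural pressure. After pre-incubation with test agent at 3 x 10^-6 M, maximal contraction to 75 mM KCl was recorded. Block was judged against control arteries, p<0.05.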

[1] = Vascular activity in receptor-dependent rat mesenteric resistance artery assessed as inhibition of noradrenaline-induced contraction at 3 x 10^-6 M after 5 mins
In short: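 Rat mesenteric resistance arteries set to optimal diameter (OD = 0.9 L100, from the diameter at 100 mmHg transmural pressure). Rings pre-incubated with test agent at 3 x 10^-6 M, then given a dose–response curve to noradrenaline as the receptor-dependent contraction. Inhibition read against control arteries, p<0.05.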

[2] = Vascular activity in receptor-dependent rat mesenteric resistance artery assessed as inhibition of noradrenaline-induced contraction at 3 x 10^-6 M after 5 mins relative to maximal response to KCl; parameters: scale not given: the % may be the effect or the level left
[3] = as §1; in short: as §2

| Compound | inhibition (Rattus norvegicus) | pD2 [1] | Activity [2] [%] | inhibition at 3 µM [3] [%] |
| --- | --- | --- | --- | --- |
| CCCCN1CCC(OC(c2ccc(Cl)cc2)c2ccc(Cl)cc2)CC1 | Active | 4.26 | 99 | – |
| CN1CCC(OC(c2ccccc2)c2ccccc2)CC1 [DIPHENYLPYRALINE] | – | 5.38 | 129 | 70 |
| Fc1ccc(C(OC2CCNCC2)c2ccc(F)cc2)cc1 | – | 5.17 | 116 | 70 |
| CN1CCC(OC(c2ccc(F)cc2)c2ccc(F)cc2)CC1 | – | 5.1 | 121 | 70 |
| NC[C@H](O)c1ccc(O)c(O)c1.O=C(O)C(O)C(O)C(=O)O | – | 5.95 | 122 | – |
| COC(=O)[C@H]1[C@@H](OC(=O)c2ccccc2)C[C@@H]2CC[C@H]1N2C [COCAINE] | inactive | 6.52 | 130 | – |
| CN1CCC(OC(c2ccccc2)c2ccc(Cl)cc2)CC1 (stereo not drawn) | – | 5.08 | 113 | 70 |
| CC(C)N1CCC(OC(c2ccc(F)cc2)c2ccc(F)cc2)CC1 | Active | 4.48 | 121 | – |
